Screening data as filed in PubChem.
Shown are actives, neighbours in structure and some others; about 4.8% of the full set was active somewhere.
PTK2B oligo ant: blocks oligomerization of human Pyk2 in cells | Q14289 | Q293 cells, Pyk2 FERM NanoBiT luminescence; stronger effect = lower value | z-score (the deposit names both 25 µM and 10 µM) | 99,000 tested, 0.83% active | AID 1347419;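 active = Z-score of -3 or lower, scaled per plate to the spread of control and sample wells; inactive = z-score above -3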;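 note: negative z-score means lost luminescence so less FERM oligomerization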
ERb coact inh: blocks coactivator binding to human estrogen receptor beta; TR-FRET ER-beta LBD / SRC1-Cy5 peptide binding; receptor agonist-loaded with 1 µM estradiol; inhibition, % at 25.6 µM; 86,000 tested, 1.3% active; AID 633;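 active = compounds whose percent inhibition of the receptor-coactivator binding signal exceeds about 50% in the single-dose screen, limit read from the data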;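 note: 0% = receptor plus peptide wells without compound and 100% = peptide-only wells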
RORa activator: activates the human nuclear receptor RORA. CHO-K1 Gal4-RORA LBD luciferase reporter, luminescence; percent increase over mock-subtracted basal signal. activation, % at 10 µM. 65,000 tested, 1.5% active;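 active = activation above the mean of all tested compounds plus 3 SD, cut at about 49% in these data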;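 note: 0% = DMSO-treated RORA cells and 100% = added signal equal to DMSO minus mock-transfected cells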
SF-1 act: activators of human nuclear receptor SF-1 | Q13285 | CHO-K1 Gal4-SF-1 LBD luciferase reporter; % increase over DMSO SF-1-specific signal | activation, % at 10 µM | 65,000 tested, 1.9% active;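 active = activation above the mean activation of all tested compounds plus 3 SD, cut at about 50% in these data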
Target sequence (Q13285 whole entry, looked up, the tested form may be a part): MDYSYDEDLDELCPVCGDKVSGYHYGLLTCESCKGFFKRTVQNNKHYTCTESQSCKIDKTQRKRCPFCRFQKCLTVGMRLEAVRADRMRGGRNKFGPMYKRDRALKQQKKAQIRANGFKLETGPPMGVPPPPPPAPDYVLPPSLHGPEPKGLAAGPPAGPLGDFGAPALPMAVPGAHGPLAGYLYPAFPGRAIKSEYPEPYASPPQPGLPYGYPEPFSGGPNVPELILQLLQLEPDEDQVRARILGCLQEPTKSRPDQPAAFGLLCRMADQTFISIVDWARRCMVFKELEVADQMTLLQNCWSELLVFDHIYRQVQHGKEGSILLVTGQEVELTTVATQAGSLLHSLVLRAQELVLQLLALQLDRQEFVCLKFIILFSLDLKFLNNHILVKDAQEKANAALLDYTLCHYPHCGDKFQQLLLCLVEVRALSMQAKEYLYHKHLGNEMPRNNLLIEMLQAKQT
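System: CHO-K1 cells with Gal4–hSF-1 LBD chimera plus Gal4-driven luciferase; quantity: 4,000 CHO-K1 cells per well; compound: one dose, 10 µM compound, 1% DMSO; times: 20 h compound treatment, 37 °C; measured by: SteadyLite luciferase luminescence; read-out: percent activation versus DMSO; benchmarks: DMSO and mock-transfected background; replicates: one test per compound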
ERa coact inh: blocks coactivator binding to human estrogen receptor alpha; inhibition, % at 25.6 µM; 86,000 tested, 1.7% active; AID 629; TR-FRET ER-alpha LBD / SRC-1 peptide, estradiol-bound; in the data active = inhibition above about 50%;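 note: 0% = receptor plus peptide control and 100% = peptide only without receptor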
ERa coact pot: enhances coactivator binding to human estrogen receptor alpha | coactivator binding (% of control), % at 25.6 µM | 86,000 tested, 1.3% active | P03372 | TR-FRET ERalpha-LBD/SRC-Cy5 coactivator binding, 2 h; 100 = basal binding, no effect; in the data active = activity above about 200%;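 note: binding measured in presence of low estradiol as agonist stimulus; 0% = peptide alone without receptor and 100% = receptor with peptide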
* hit, by the source's call; [ ] = remark or other dose.

CCn1c(SCC(=O)Nc2oc(-c3ccccc3)c(-c3ccccc3)c2C#N)nnc1-c1ccco1 was read as PTK2B oligo ant -1.93, ERb coact inh 7.7, RORa activator -4.2, SF-1 act 3.5, ERa coact inh 5.3 and ERa coact pot 69.2.
Screening CCOc1ccccc1N1CCN(S(=O)(=O)c2ccc3c4c(cccc24)C(=O)N3)CC1 returned PTK2B oligo ant -1.33, ERb coact inh 55.6*[fluorescence artefact?], RORa activator -1.2, SF-1 act 1.8, ERa coact inh 38.8 and ERa coact pot 55.4.
For CCN(CC)S(=O)(=O)c1ccc2c(c1)nc(SCC(=O)NC1CC1)n2-c1ccccc1OC the results were PTK2B oligo ant -3.3*, ERb coact inh -5.3, RORa activator -4.8, SF-1 act 3.0, ERa coact inh 2.1 and ERa coact pot 84.8.
For COc1cc2c(C#N)c(N3CCCCC3)nc(N)c2c(N)n1 the results were PTK2B oligo ant 0.04, ERb coact inh 4.8, RORa activator 27.3, SF-1 act 29.4, ERa coact inh 14.4 and ERa coact pot 103.2.
Screening Cc1ccc(N2CCN(C(=O)c3ccccc3NC(=O)C3CC=CCC3C(=O)O)CC2)cc1 (configuration not stated) returned PTK2B oligo ant 0.21.
CCOC(=O)N1CCC(Nc2c(-c3ccccc3)c(=O)c2=O)CC1 was read as PTK2B oligo ant -0.01, ERb coact inh -8.6, ERa coact inh 3.2 and ERa coact pot 87.7.
Screening Cc1sc2ncnc(SCC(=O)NCC(C)C)c2c1C returned PTK2B oligo ant 2.19.
For CC1CCCC(C)N1C(=O)c1cc(-c2ccc(Cl)c(Cl)c2)on1 (configuration not stated) the results were PTK2B oligo ant -0.36, ERb coact inh -3.2, RORa activator 76.0*, SF-1 act 26.3, ERa coact inh 0.0 and ERa coact pot 135.1.
`COc1ccc(-c2nc3cc(NC(=O)Cc4ccc(OC)c(OC)c4)ccc3o2)cc1` gave PTK2B oligo ant -1.55, ERb coact inh 16.4, RORa activator 18.4, SF-1 act 6.2, ERa coact inh 26.8 and ERa coact pot 273.2*[fluorescence artefact?].
COc1ncnc2sc(-c3ccccc3)cc12 was read as PTK2B oligo ant 1.13, ERb coact inh -0.8, RORa activator 27.6, SF-1 act 51.3*, ERa coact inh 7.1 and ERa coact pot 110.0.
Cc1ccc2[nH]c3c(N4CCc5ccccc5C4)ncnc3c2c1 was read as PTK2B oligo ant -1.25, ERb coact inh -8.7, ERa coact inh -1.3 and ERa coact pot 101.7.
For CC(C)(C)CC(=O)NC(=S)N1CCCCCC1 the results were PTK2B oligo ant 1.62.
Cn1c(C(=O)NCC2CCCO2)cc2c(=O)[nH]c3ccccc3c21 (configuration not stated) was read as PTK2B oligo ant -1.28, ERb coact inh -12.2, RORa activator 15.7, SF-1 act -3.4, ERa coact inh -12.2 and ERa coact pot 103.6.
`Brc1ccc(C2C3=C(Nc4ncnn42)c2ccccc2OC3c2ccncc2)cc1` (configuration not stated) gave PTK2B oligo ant -3.77*, ERb coact inh 1.6, ERa coact inh 18.1 and ERa coact pot 59.7.
For COCCn1nnnc1CN1CCC(C)CC1 the results were PTK2B oligo ant -0.2, ERb coact inh -14.9, ERa coact inh -17.5 and ERa coact pot 101.1.
For N#Cc1ccc(NC(=O)c2cc3cc4c5c(c3oc2=N)CCCN5CCC4)cc1 the results were ERb coact inh 49.1, RORa activator -1.9, SF-1 act 17.6, ERa coact inh 64.3* and ERa coact pot 70.9.
O=C(CSc1nnc(-c2cccc(Cl)c2)o1)Nc1ccc2c(c1)OCCO2 was read as PTK2B oligo ant 0.02, ERb coact inh 21.7, ERa coact inh 54.5*[fluorescence artefact?] and ERa coact pot 145.1.
Cc1cc(C(=O)CSc2nc3ccccc3o2)c(C)n1C1CC1 was read as PTK2B oligo ant 0.18, ERb coact inh -2.2, RORa activator 81.6*, SF-1 act 61.0*, ERa coact inh -3.2 and ERa coact pot 103.0.
Screening CC(=O)Nc1ccc2oc(-c3ccccc3Br)nc2c1 returned ERb coact inh 28.1, RORa activator -8.0, SF-1 act 10.8, ERa coact inh 26.6 and ERa coact pot 66.4.
Screening Cc1nn(CC(=O)NC(C)c2ccccc2)c(=O)c2ccccc12 (configuration not stated) returned PTK2B oligo ant 0.47, ERb coact inh -14.1, RORa activator -1.5, SF-1 act -18.2, ERa coact inh -4.5 and ERa coact pot 124.9.
`Cc1n[nH]c(C)c1S(=O)(=O)N(CC(=O)N1CCc2ccccc21)c1ccc(C(C)C)cc1` gave ERb coact inh 50.3*, RORa activator -21.0, SF-1 act 11.4, ERa coact inh 54.2*[fluorescence artefact?] and ERa coact pot 56.2.
Cc1cccc(-n2c(O)c(C=Nc3ccc4c(c3)OCO4)c3ccccc3c2=O)n1 was read as PTK2B oligo ant -1.42, ERb coact inh 25.6, RORa activator -12.3, SF-1 act -8.8, ERa coact inh 70.9*[fluorescence artefact?] and ERa coact pot 49.5.
O=C1N=C(N2CCc3ccccc3C2)S/C1=C\c1cccc(O)c1 was read as PTK2B oligo ant -0.9.
For C=CCn1c(=N)c(C#N)cc2c(=O)n3ccccc3nc21 the results were PTK2B oligo ant -0.56, ERb coact inh -12.6, ERa coact inh -18.6 and ERa coact pot 104.8.
For Cc1nn(-c2ccccc2)c(C)c1C(=O)OCC(=O)NC(=O)NC1CCCC1 the results were PTK2B oligo ant -3.39*, ERb coact inh 1.1, ERa coact inh -3.4 and ERa coact pot 109.9.
For COc1ccc(CCn2c(=S)[nH]c3cc(C(=O)NCc4ccco4)ccc3c2=O)cc1OC the results were PTK2B oligo ant -2.76, ERb coact inh 54.8*[fluorescence artefact?], RORa activator 8.9, SF-1 act 18.8, ERa coact inh 71.5*[fluorescence artefact?] and ERa coact pot 87.8.
CCCc1[nH]nc2c1C(c1ccccc1OCC)C(C#N)=C(N)O2 (configuration not stated) was read as PTK2B oligo ant 0.1, ERb coact inh 3.1, RORa activator -10.9, SF-1 act -15.8, ERa coact inh 3.9 and ERa coact pot 85.3.
For Cc1nc2nc(-c3ccccc3)nn2c(C)c1Cl the results were PTK2B oligo ant 0.82, ERb coact inh -12.1, RORa activator 77.0*, SF-1 act 102.6*, ERa coact inh -2.4 and ERa coact pot 114.2.
`O=C1CC(C(=O)Nc2ccc(C(=O)N3CCOCC3)cc2)C2(CCCCC2)O1` (configuration not stated) gave PTK2B oligo ant -0.23, ERb coact inh -1.3, RORa activator -1.0, SF-1 act 9.7, ERa coact inh 56.2*[fluorescence artefact?] and ERa coact pot 116.4.
For CCOC(=O)c1ccc(S(=O)(=O)Nc2ccc3cn[nH]c3c2)cc1 the results were PTK2B oligo ant -3.01*, ERb coact inh 5.5, ERa coact inh 8.1 and ERa coact pot 82.8.
CCOC(=O)c1c(NC(C)=O)sc2c1CCCNC2=O was read as PTK2B oligo ant 0.04, ERb coact inh -6.7, RORa activator 18.1, SF-1 act -4.1, ERa coact inh -11.7 and ERa coact pot 115.2.
